For data set [1], the target named is T1, 5-hydroxytryptamine receptor 1B (Homo sapiens, UniProt P28222). The data set is described as follows: Binding affinity to 5HT1B receptor expressed in CHO cells. The format is cell-based. The method in brief:
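Frozen membranes from stably transfected CHO cells expressing 5-HT1B, 10 μg/well. Buffer: 50 mM Tris-HCl, 4 mM MgCl2, 4 mM CaCl2, 1 mM EDTA, pH 7.4. [3H]GR125743 at 0.5 nM final; nonspecific binding defined with 1 μM AZD1134. 11-point dilutions, 10 μM to 170 pM final. 1 h at room temperature, then WGA yttrium silicate SPA beads for 30 min. IC50 and Ki derived with Kenakin correction for ligand depletion.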

For data set [2], the system named is in vitro phospholipidosis assay (no protein target). As to the kind of experiment: in vitro. The settings on record: human.
Data set [3] deals with T1, 5-hydroxytryptamine receptor 1B. The data set is described as follows: Antagonist activity at 5HT1B receptor expressed in CHO cells by [35S]GTPgammaS assay. It is filed as functional, cell-based. The arrangement: concentration or dose not given beside the values.
The target in data set [4] is 5-hydroxytryptamine receptor 2B (Homo sapiens) (UniProt P41595). The data set is described as follows: Inhibition of human 5HT2B receptor at 10 uM. The method in brief:
(§1)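 Radioligand binding assays from an outside panel of 100 targets, single concentration 10 μM, reported as % effect. Receptor species: human for 5-HT1A, 5-HT2A and 5-HT2B; guinea pig for 5-HT4.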

For data set [5], the target named is 5-hydroxytryptamine receptor 2A (Homo sapiens) (UniProt P28223). The data set is described as follows: Inhibition of human 5HT2A receptor at 10 uM. The method in brief:
as §1

Data set [6] deals with 5-hydroxytryptamine receptor 4 (Cavia porcellus) (UniProt O70528). The data set is described as follows: Inhibition of guinea pig 5HT4 receptor at 10 uM. The method in brief: as §1
Another data set has as its system Cavia porcellus. As to the kind of experiment: Reversal of NXY041-induced hypothermia in sc dosed guinea pig. It is filed as functional, organism-based.
In data set [7] the target is T2, 5-hydroxytryptamine receptor 1A (Homo sapiens) (UniProt P08908).
T2 sequence (whole entry): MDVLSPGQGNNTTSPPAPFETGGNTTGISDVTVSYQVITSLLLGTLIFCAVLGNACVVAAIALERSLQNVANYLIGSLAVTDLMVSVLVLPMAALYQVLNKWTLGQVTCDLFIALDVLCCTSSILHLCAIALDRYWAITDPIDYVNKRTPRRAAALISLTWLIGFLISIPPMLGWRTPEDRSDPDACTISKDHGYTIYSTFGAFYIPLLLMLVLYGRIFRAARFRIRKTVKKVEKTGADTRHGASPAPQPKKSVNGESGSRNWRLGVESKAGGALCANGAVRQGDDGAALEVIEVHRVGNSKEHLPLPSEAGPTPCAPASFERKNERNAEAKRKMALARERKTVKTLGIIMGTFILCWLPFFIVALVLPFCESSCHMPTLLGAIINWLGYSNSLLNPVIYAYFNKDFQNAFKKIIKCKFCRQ
As to the kind of experiment: Inhibition of human 5HT1A receptor at 10 uM. The method in brief: as §1

pKi: −log10 of the molar value. Active and inactive are the calls of the source. The rule behind the calls is not given here.

T1 sequence (P28222 whole entry): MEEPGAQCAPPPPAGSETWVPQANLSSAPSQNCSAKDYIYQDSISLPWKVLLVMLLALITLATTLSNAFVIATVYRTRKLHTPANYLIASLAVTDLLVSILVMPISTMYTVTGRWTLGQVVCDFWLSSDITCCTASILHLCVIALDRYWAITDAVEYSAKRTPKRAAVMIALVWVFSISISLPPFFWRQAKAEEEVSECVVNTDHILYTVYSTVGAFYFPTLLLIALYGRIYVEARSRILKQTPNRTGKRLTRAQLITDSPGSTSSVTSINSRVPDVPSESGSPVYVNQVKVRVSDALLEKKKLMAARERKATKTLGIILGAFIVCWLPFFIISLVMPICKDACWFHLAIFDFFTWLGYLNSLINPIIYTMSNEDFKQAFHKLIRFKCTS
5-hydroxytryptamine receptor 2B (Homo sapiens), sequence (P41595 whole entry): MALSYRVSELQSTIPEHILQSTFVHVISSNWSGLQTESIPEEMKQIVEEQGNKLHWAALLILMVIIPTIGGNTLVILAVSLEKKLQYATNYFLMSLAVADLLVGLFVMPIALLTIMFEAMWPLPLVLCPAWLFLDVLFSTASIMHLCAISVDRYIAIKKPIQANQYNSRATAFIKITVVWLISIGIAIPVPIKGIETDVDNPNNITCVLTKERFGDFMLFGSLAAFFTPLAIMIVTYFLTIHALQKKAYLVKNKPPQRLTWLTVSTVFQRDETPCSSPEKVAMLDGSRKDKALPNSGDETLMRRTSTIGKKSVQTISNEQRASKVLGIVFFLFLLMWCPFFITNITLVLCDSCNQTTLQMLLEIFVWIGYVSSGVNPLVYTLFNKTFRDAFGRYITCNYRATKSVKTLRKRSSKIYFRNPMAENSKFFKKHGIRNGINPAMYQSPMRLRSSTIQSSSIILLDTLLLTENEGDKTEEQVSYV
5-hydroxytryptamine receptor 4 (Cavia porcellus), sequence (O70528 whole entry): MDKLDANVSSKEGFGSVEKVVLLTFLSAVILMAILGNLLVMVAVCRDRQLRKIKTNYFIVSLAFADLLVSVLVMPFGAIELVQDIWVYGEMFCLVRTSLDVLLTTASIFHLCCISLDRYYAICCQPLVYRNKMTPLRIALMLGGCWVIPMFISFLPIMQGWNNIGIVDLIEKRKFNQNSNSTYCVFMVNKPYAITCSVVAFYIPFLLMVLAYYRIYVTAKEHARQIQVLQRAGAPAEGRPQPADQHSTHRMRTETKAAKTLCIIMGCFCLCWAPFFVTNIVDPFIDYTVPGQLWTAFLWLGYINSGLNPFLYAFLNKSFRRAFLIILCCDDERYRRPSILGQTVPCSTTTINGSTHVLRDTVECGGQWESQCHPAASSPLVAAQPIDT
5-hydroxytryptamine receptor 2A (Homo sapiens), sequence (P28223 whole entry): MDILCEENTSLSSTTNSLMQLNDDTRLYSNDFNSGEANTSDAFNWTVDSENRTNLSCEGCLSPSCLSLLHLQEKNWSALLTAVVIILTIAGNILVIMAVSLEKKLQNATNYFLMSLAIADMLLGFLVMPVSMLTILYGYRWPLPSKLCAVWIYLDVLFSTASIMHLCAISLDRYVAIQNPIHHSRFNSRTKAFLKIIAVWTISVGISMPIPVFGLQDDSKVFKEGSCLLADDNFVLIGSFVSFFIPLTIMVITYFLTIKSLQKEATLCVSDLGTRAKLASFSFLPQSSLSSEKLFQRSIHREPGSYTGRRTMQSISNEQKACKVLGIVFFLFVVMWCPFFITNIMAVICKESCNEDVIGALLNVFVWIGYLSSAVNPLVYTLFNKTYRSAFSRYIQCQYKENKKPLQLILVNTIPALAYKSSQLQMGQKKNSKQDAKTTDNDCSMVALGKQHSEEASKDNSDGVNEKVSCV

For `Cc1n[nH]c(C)c1-c1ccc(C)c2c(O)cc(C(=O)Nc3ccc(N4CCOCC4)cc3)nc12`, in data set [1], the pKi (commonly the Ki on a negative log10 scale, so that one unit is a factor of ten) was 8.03. The inhibition – broadly, the relative decrease from the control value, in per cent – at 300 µM in data set [2] turned out to be 12%.

In data set [1], `CCC(=O)N1CCN(c2ccc(NC(=O)c3cc(=O)c4cc(F)cc(N5CCN(C)CC5)c4o3)cc2)CC1` showed a pKi of 8.77. Further, the Activity in data set [3] worked out at 150%.

In turn, `COc1cc2c(c(N3CCN(C)CC3)c1)O[C@@H](C(=O)Nc1ccc(N3CCOCC3)cc1)CC2` gave a pKi in data set [1] of 7.92. The compound also had an Activity in data set [3] of 120%.

On to `COC1(c2ccc(NC(=O)c3cc(=O)c4cc(F)cc(-c5c(C)nn(C)c5C)c4o3)cn2)CCOCC1`, for which the inhibition in data set [4] was 4%; in data set [5], -5%; in data set [6], 30%; in data set [7], -8%. Also, the result in the data set on Cavia porcellus was Active. The compound also showed a pKi in data set [1] of 9.37. This compound also returned an Activity in data set [3] of 90%.

Regarding `Cc1n[nH]c(C)c1-c1ccc(C)c2c(=O)cc(C(=O)Nc3ccc(N4CCOCC4)cc3)[nH]c12`, in data set [3], the Activity worked out at 33%.

Take `COC1(c2ccc(NC(=O)C3CCc4cc(F)cc(-c5c(C)nn(C)c5C)c4O3)cn2)CCOCC1` (stereo unspecified): the pKi in data set [1] is 9.02. Moreover, in data set [3], the Activity turned out to be 62%.

For the origin of these results see ChEMBL document CHEMBL1156870, “De novo design of a picomolar nonbasic 5-HT(1B) receptor antagonist” (J Med Chem, 2010).
